In ChEMBL document CHEMBL2311361, “Diminutive effect on T and B-cell proliferation of non-cytotoxic α-santonin derived 1,2,3-triazoles: a report” (Eur J Med Chem, 2013):

Test: Cytotoxicity against in Balb/c mouse T cells at 10^-5 M after 48 hrs by MTT assay
Type: cell-based
Conditions: t-cell, 10 µM
In short: (§1)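 Spleens taken aseptically from Balb/c mice (18–22 g). Single-cell suspension made in incomplete RPMI, RBCs lysed with Tris-ammonium chloride, cells washed, resuspended in complete RPMI and checked for viability by trypan blue. Cells seeded at 1 × 10⁶ cells/mL. Compounds in DMSO tested at 1×10⁻⁴, 1×10⁻⁵ and 1×10⁻⁶ M, 48 h, 37 °C, 5% CO₂.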
In the case of `Cc1cc(OCc2cnnn2-c2cccc([N+](=O)[O-])c2)c(C)c2c1CC[C@H]1[C@H](C)C(=O)O[C@@H]21`, the Activity is reported as “Toxic”. For `Cc1cc(OCc2cnnn2-c2ccccc2)c(C)c2c1CC[C@H]1[C@H](C)C(=O)O[C@@H]21`, the Activity was “Toxic”. In the case of `Cc1cc(OCc2cnnn2/C=C/c2ccccc2)c(C)c2c1CC[C@H]1[C@H](C)C(=O)O[C@@H]21`, the Activity is reported as “Non-toxic”. In the case of `Cc1cc(OCc2cnnn2-c2ccc(-c3ccccc3)cc2)c(C)c2c1CC[C@H]1[C@H](C)C(=O)O[C@@H]21`, the Activity is reported as “Non-toxic”.

Test: Immunosuppressive activity in Balb/c mouse T cells assessed as inhibition of concanavalin A-induced cell proliferation at 10^-4 M after 48 hrs by MTT assay
Type: functional
Conditions: not given
In short: as §1
In the case of `Cc1cc(OCc2cnnn2-c2cccc([N+](=O)[O-])c2)c(C)c2c1CC[C@H]1[C@H](C)C(=O)O[C@@H]21`, the inhibition at 100 µM is reported as 95.1%. In the case of `Cc1cc(OCc2cnnn2/C=C/c2ccccc2)c(C)c2c1CC[C@H]1[C@H](C)C(=O)O[C@@H]21`, the inhibition at 100 µM is reported as 95.1%.

Test: Immunosuppressive activity in Balb/c mouse B cells assessed as inhibition of LPS-induced cell proliferation at 10^-4 M after 48 hrs by MTT assay
Type: functional
Conditions: not given
In short: as §1
In the case of `Cc1cc(OCc2cnnn2/C=C/c2ccccc2)c(C)c2c1CC[C@H]1[C@H](C)C(=O)O[C@@H]21`, the inhibition at 100 µM is reported as 36.8%.

Test: Immunosuppressive activity in Balb/c mouse T cells assessed as inhibition of concanavalin A-induced cell proliferation at 10^-6 M after 48 hrs by MTT assay
Type: functional
Conditions: Mus musculus, Balb/c, T-cell, 48 h
In short: as §1
With `Cc1cc(OCc2cnnn2-c2cccc([N+](=O)[O-])c2)c(C)c2c1CC[C@H]1[C@H](C)C(=O)O[C@@H]21` the inhibition at 1 µM was 93.9%. For `Cc1cc(OCc2cnnn2-c2ccccc2)c(C)c2c1CC[C@H]1[C@H](C)C(=O)O[C@@H]21`, the inhibition at 1 µM was 21.4%. For `Cc1cc(OCc2cnnn2/C=C/c2ccccc2)c(C)c2c1CC[C@H]1[C@H](C)C(=O)O[C@@H]21`, the inhibition at 1 µM was 95.1%.

Test: Immunosuppressive activity in Balb/c mouse B cells assessed as inhibition of LPS-induced cell proliferation at 10^-5 M after 48 hrs by MTT assay
Type: functional
Conditions: not given
In short: as §1
In the case of `Cc1cc(OCc2cnnn2-c2ccc(-c3ccccc3)cc2)c(C)c2c1CC[C@H]1[C@H](C)C(=O)O[C@@H]21`, the inhibition at 10 µM is reported as 3.41%.

Test: Immunostimulant activity in Balb/c mouse T cells assessed as inhibition of concanavalin A-induced cell proliferation at 10^-4 M after 48 hrs by MTT assay
Type: functional
Conditions: Mus musculus, Balb/c, T-cell, 48 h
In short: as §1
With `Cc1cc(OCc2cnnn2-c2ccccc2)c(C)c2c1CC[C@H]1[C@H](C)C(=O)O[C@@H]21` the inhibition at 100 µM was 97.1%. `Cc1cc(OCc2cnnn2-c2ccc(-c3ccccc3)cc2)c(C)c2c1CC[C@H]1[C@H](C)C(=O)O[C@@H]21` showed an inhibition at 100 µM of 2.43%.

Test: Cytotoxicity against in Balb/c mouse B cells at 10^-5 M after 48 hrs by MTT assay
Type: cell-based
Conditions: 10 µM
In short: as §1
In the case of `Cc1cc(OCc2cnnn2-c2cccc([N+](=O)[O-])c2)c(C)c2c1CC[C@H]1[C@H](C)C(=O)O[C@@H]21`, the Activity is reported as “Toxic”. In the case of `Cc1cc(OCc2cnnn2-c2ccccc2)c(C)c2c1CC[C@H]1[C@H](C)C(=O)O[C@@H]21`, the Activity is reported as “Toxic”. In the case of `Cc1cc(OCc2cnnn2/C=C/c2ccccc2)c(C)c2c1CC[C@H]1[C@H](C)C(=O)O[C@@H]21`, the Activity is reported as “Non-toxic”. For `Cc1cc(OCc2cnnn2-c2ccc(-c3ccccc3)cc2)c(C)c2c1CC[C@H]1[C@H](C)C(=O)O[C@@H]21`, the Activity was “Non-toxic”.

Test: Immunostimulant activity in Balb/c mouse B cells assessed as inhibition of LPS-induced cell proliferation at 10^-4 M after 48 hrs by MTT assay
Type: functional
Conditions: not given
In short: as §1
With `Cc1cc(OCc2cnnn2-c2cccc([N+](=O)[O-])c2)c(C)c2c1CC[C@H]1[C@H](C)C(=O)O[C@@H]21` the inhibition at 100 µM was 36.8%. `Cc1cc(OCc2cnnn2-c2ccccc2)c(C)c2c1CC[C@H]1[C@H](C)C(=O)O[C@@H]21` gave an inhibition at 100 µM of 1.42%. Work on `Cc1cc(OCc2cnnn2-c2ccc(-c3ccccc3)cc2)c(C)c2c1CC[C@H]1[C@H](C)C(=O)O[C@@H]21` yielded an inhibition at 100 µM of 15.4%.

Test: Immunostimulant activity in Balb/c mouse T cells assessed as inhibition of concanavalin A-induced cell proliferation at 10^-6 M after 48 hrs by MTT assay
Type: functional
Conditions: not given
In short: as §1
For `Cc1cc(OCc2cnnn2-c2ccc(-c3ccccc3)cc2)c(C)c2c1CC[C@H]1[C@H](C)C(=O)O[C@@H]21`, the inhibition at 1 µM was 35.4%.

Test: Immunostimulant activity in Balb/c mouse B cells assessed as inhibition of LPS-induced cell proliferation at 10^-6 M after 48 hrs by MTT assay
Type: functional
Conditions: not given
In short: as §1
Compound `Cc1cc(OCc2cnnn2-c2ccccc2)c(C)c2c1CC[C@H]1[C@H](C)C(=O)O[C@@H]21` has an inhibition at 1 µM of 30%. `Cc1cc(OCc2cnnn2-c2ccc(-c3ccccc3)cc2)c(C)c2c1CC[C@H]1[C@H](C)C(=O)O[C@@H]21` showed an inhibition at 1 µM of 17.9%.

Test: Immunosuppressive activity in Balb/c mouse T cells assessed as inhibition of concanavalin A-induced cell proliferation at 10^-5 M after 48 hrs by MTT assay
Type: functional
Conditions: not given
In short: as §1
In the case of `Cc1cc(OCc2cnnn2-c2cccc([N+](=O)[O-])c2)c(C)c2c1CC[C@H]1[C@H](C)C(=O)O[C@@H]21`, the inhibition at 10 µM is reported as 93.9%. In the case of `Cc1cc(OCc2cnnn2/C=C/c2ccccc2)c(C)c2c1CC[C@H]1[C@H](C)C(=O)O[C@@H]21`, the inhibition at 10 µM is reported as 95.1%.

Test: Cytotoxicity against in Balb/c mouse B cells at 10^-6 M after 48 hrs by MTT assay
Type: cell-based
Conditions: 1 µM
In short: as §1
In the case of `Cc1cc(OCc2cnnn2-c2cccc([N+](=O)[O-])c2)c(C)c2c1CC[C@H]1[C@H](C)C(=O)O[C@@H]21`, the Activity is reported as “Non-toxic”. For `Cc1cc(OCc2cnnn2-c2ccccc2)c(C)c2c1CC[C@H]1[C@H](C)C(=O)O[C@@H]21`, the Activity was “Non-toxic”. With `Cc1cc(OCc2cnnn2/C=C/c2ccccc2)c(C)c2c1CC[C@H]1[C@H](C)C(=O)O[C@@H]21` the Activity was “Non-toxic”. With `Cc1cc(OCc2cnnn2-c2ccc(-c3ccccc3)cc2)c(C)c2c1CC[C@H]1[C@H](C)C(=O)O[C@@H]21` the Activity was “Non-toxic”.

Test: Immunostimulant activity in Balb/c mouse B cells assessed as inhibition of LPS-induced cell proliferation at 10^-5 M after 48 hrs by MTT assay
Type: functional
Conditions: not given
In short: as §1
For `Cc1cc(OCc2cnnn2-c2cccc([N+](=O)[O-])c2)c(C)c2c1CC[C@H]1[C@H](C)C(=O)O[C@@H]21`, the inhibition at 10 µM was 0.85%. Work on `Cc1cc(OCc2cnnn2-c2ccccc2)c(C)c2c1CC[C@H]1[C@H](C)C(=O)O[C@@H]21` yielded an inhibition at 10 µM of 8.57%. With `Cc1cc(OCc2cnnn2/C=C/c2ccccc2)c(C)c2c1CC[C@H]1[C@H](C)C(=O)O[C@@H]21` the inhibition at 10 µM was 48.7%.

Test: Immunosuppressive activity in Balb/c mouse B cells assessed as inhibition of LPS-induced cell proliferation at 10^-6 M after 48 hrs by MTT assay
Type: functional
Conditions: not given
In short: as §1
Work on `Cc1cc(OCc2cnnn2-c2cccc([N+](=O)[O-])c2)c(C)c2c1CC[C@H]1[C@H](C)C(=O)O[C@@H]21` yielded an inhibition at 1 µM of 24.8%. `Cc1cc(OCc2cnnn2/C=C/c2ccccc2)c(C)c2c1CC[C@H]1[C@H](C)C(=O)O[C@@H]21` showed an inhibition at 1 µM of 7.69%.

Test: Immunostimulant activity in Balb/c mouse T cells assessed as inhibition of concanavalin A-induced cell proliferation at 10^-5 M after 48 hrs by MTT assay
Type: functional
Conditions: not given
In short: as §1
`Cc1cc(OCc2cnnn2-c2ccc(-c3ccccc3)cc2)c(C)c2c1CC[C@H]1[C@H](C)C(=O)O[C@@H]21` gave an inhibition at 10 µM of 63.4%.

Test: Cytotoxicity against in Balb/c mouse B cells at 10^-4 M after 48 hrs by MTT assay
Type: cell-based
Conditions: 100 µM
In short: as §1
For `Cc1cc(OCc2cnnn2-c2cccc([N+](=O)[O-])c2)c(C)c2c1CC[C@H]1[C@H](C)C(=O)O[C@@H]21`, the Activity was “Toxic”. With `Cc1cc(OCc2cnnn2-c2ccccc2)c(C)c2c1CC[C@H]1[C@H](C)C(=O)O[C@@H]21` the Activity was “Toxic”. With `Cc1cc(OCc2cnnn2/C=C/c2ccccc2)c(C)c2c1CC[C@H]1[C@H](C)C(=O)O[C@@H]21` the Activity was “Non-toxic”. For `Cc1cc(OCc2cnnn2-c2ccc(-c3ccccc3)cc2)c(C)c2c1CC[C@H]1[C@H](C)C(=O)O[C@@H]21`, the Activity was “Toxic”.

Test: Cytotoxicity against in Balb/c mouse T cells at 10^-6 M after 48 hrs by MTT assay
Type: cell-based
Conditions: t-cell, 1 µM
In short: as §1
For `Cc1cc(OCc2cnnn2-c2cccc([N+](=O)[O-])c2)c(C)c2c1CC[C@H]1[C@H](C)C(=O)O[C@@H]21`, the Activity was “Non-toxic”. For `Cc1cc(OCc2cnnn2-c2ccccc2)c(C)c2c1CC[C@H]1[C@H](C)C(=O)O[C@@H]21`, the Activity was “Non-toxic”. In the case of `Cc1cc(OCc2cnnn2/C=C/c2ccccc2)c(C)c2c1CC[C@H]1[C@H](C)C(=O)O[C@@H]21`, the Activity is reported as “Non-toxic”. For `Cc1cc(OCc2cnnn2-c2ccc(-c3ccccc3)cc2)c(C)c2c1CC[C@H]1[C@H](C)C(=O)O[C@@H]21`, the Activity was “Non-toxic”.

Test: Cytotoxicity against in Balb/c mouse T cells at 10^-4 M after 48 hrs by MTT assay
Type: cell-based
Conditions: t-cell, 100 µM
In short: as §1
With `Cc1cc(OCc2cnnn2-c2cccc([N+](=O)[O-])c2)c(C)c2c1CC[C@H]1[C@H](C)C(=O)O[C@@H]21` the Activity was “Toxic”. In the case of `Cc1cc(OCc2cnnn2-c2ccccc2)c(C)c2c1CC[C@H]1[C@H](C)C(=O)O[C@@H]21`, the Activity is reported as “Toxic”. For `Cc1cc(OCc2cnnn2/C=C/c2ccccc2)c(C)c2c1CC[C@H]1[C@H](C)C(=O)O[C@@H]21`, the Activity was “Non-toxic”. For `Cc1cc(OCc2cnnn2-c2ccc(-c3ccccc3)cc2)c(C)c2c1CC[C@H]1[C@H](C)C(=O)O[C@@H]21`, the Activity was “Toxic”.
